In ChEMBL document CHEMBL1127559, “Syntheses and anticholinesterase activity of tetrahydrobenzazepine carbamates” (J Med Chem, 1994):
pIC50: −log10 of the molar value.

Legend:
[1] = Lethal dose was measured at 24 hour in mice following intraperitoneal administration.; assay type: toxicity, organism-based; conditions: mouse, in vivo, ip
Method in brief: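 Mice fasted overnight and dosed ip at 10 mL/kg, then housed singly in novel cages. Lethality scored over 24 h using at least four dose levels with nine animals per dose. LD50 calculated by Spearman-Karber.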

Mus musculus [2] = species on record: Mus musculus; assay: Minimal dose to produce side effects was determined for salivation; assay type: functional
Method in brief: (§1)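 Mice fasted overnight, dosed ip or po at 10 mL/kg and housed singly in novel cages. Salivation, tremor and diarrhea each scored on a 5-point scale at 15, 30 and 60 min post-dose. Value is the minimal dose producing the sign.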

Mus musculus [3] = species on record: Mus musculus; assay: Minimal dose to produce side effects was determined for tremor; assay type: functional; method in brief: as §1
Mus musculus [4] = species on record: Mus musculus; assay: Minimal dose to produce side effects was determined for diarrhea; assay type: functional; method in brief: as §1
Acetylcholinesterase = Acetylcholinesterase (Homo sapiens, UniProt P22303); assay: In vitro inhibitory activity against human acetylcholinesterase; assay type: functional
Acetylcholinesterase, sequence (P22303 whole entry): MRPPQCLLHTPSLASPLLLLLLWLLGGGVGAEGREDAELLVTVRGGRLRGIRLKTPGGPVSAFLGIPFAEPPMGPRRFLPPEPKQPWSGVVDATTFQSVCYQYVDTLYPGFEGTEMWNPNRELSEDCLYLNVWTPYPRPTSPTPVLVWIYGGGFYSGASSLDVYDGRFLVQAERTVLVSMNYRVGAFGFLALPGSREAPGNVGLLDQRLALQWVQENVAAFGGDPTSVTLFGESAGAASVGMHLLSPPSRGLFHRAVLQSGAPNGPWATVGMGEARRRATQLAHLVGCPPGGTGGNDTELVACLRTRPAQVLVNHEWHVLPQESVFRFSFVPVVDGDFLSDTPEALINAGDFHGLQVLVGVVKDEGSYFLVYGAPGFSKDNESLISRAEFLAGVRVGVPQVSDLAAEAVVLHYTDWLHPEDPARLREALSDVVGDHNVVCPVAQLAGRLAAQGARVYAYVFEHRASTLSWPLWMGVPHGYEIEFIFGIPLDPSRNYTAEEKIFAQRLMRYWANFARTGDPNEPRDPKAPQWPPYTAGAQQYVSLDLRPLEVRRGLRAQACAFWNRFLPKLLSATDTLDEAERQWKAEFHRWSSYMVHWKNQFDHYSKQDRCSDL

Mus musculus [5] = species on record: Mus musculus; assay: Minimal dose to produce side effects was determined for diarrhea in mice; assay type: functional; method in brief: as §1
Mus musculus [6] = species on record: Mus musculus; assay: Minimal dose to produce side effects was determined for salivation in mice; assay type: functional; method in brief: as §1
Mus musculus [7] = species on record: Mus musculus; assay: Minimal dose to produce side effects was determined for tremor in mice; assay type: functional; method in brief: as §1

Compound | LD50 at 24 h [1] | Dose (Mus musculus [2]) | Dose (Mus musculus [3]) | Dose (Mus musculus [4]) | pIC50 (Acetylcholinesterase) | Dose (Mus musculus [5]) | Dose (Mus musculus [6]) | Dose (Mus musculus [7])
CCCCCCCNC(=O)Oc1ccc2c(c1)C1CCN(CC)C2C1 (stereo unspecified) | 22 mg/kg | 17.8 mg/kg | 17.8 mg/kg | 3.2 mg/kg | 6.77 | – | – | –
CCCCCCCNC(=O)Oc1ccc2c(c1)C1(C)CCN(CC)C2C1 (stereo unspecified) | 4 mg/kg | – | 1.8 mg/kg | 1 mg/kg | 6.80 | – | – | –
CCCCCCNC(=O)Oc1ccc2c(c1)C1CCN(CC)C2C1 (stereo unspecified) | 9 mg/kg | 3.2 mg/kg | 3.2 mg/kg | 1.8 mg/kg | 6.90 | – | – | –
CCCCCCNC(=O)Oc1ccc2c(c1)[C@]1(C)CCN(CC)[C@@H]1C2 | 4 mg/kg | 3.2 mg/kg | 3.2 mg/kg | 1.8 mg/kg | – | – | – | –
CCN1CCC2CC1c1ccc(OC(=O)NC)cc12 (stereo unspecified) | 1 mg/kg | – | – | – | 6.77 | – | – | –
CCCCNC(=O)Oc1ccc2c(c1)C1CCN(CC)C2C1 (stereo unspecified) | – | – | – | – | 6.69 | – | – | –
CCCCCCNC(=O)Oc1ccc2c(c1)C1CCN(C)C2C1 (stereo unspecified) | 6 mg/kg | 5.6 mg/kg | 3.2 mg/kg | – | – | – | – | –
CCCCCCCNC(=O)Oc1ccc2c(c1)C1CCN(C)C2C1 (stereo unspecified) | 18 mg/kg | 10 mg/kg | 10 mg/kg | – | 6.84 | – | – | –
CCCCCCNC(=O)Oc1ccc2c(c1)C1(C)CCN(CC)C2C1 (stereo unspecified) | 9 mg/kg | – | – | – | 6.88 | – | – | –
CCCCCCCNC(=O)Oc1ccc2c(c1)[C@]1(C)CCN(C)[C@@H]1N2C [EPTASTIGMINE] | – | 10 mg/kg | 10 mg/kg | 1.8 mg/kg | – | – | – | –
CNC(=O)Oc1ccc2c(c1)[C@]1(C)CCN(C)[C@@H]1N2C [PHYSOSTIGMINE] | – | – | – | – | – | 0.32 mg/kg | 0.32 mg/kg | 0.32 mg/kg
